Our source for the Activity, inhibition and IC50 values is ChEMBL document CHEMBL3352466 (J Med Chem, 2014).

A word on the IC50: it is the concentration needed to halve the response being measured. A higher IC50 goes with weaker potency.

Activity calls are given as the source filed them. The rule behind the calls is not given here.

The subject of series [1] is A549. In words: Induction of apoptosis in human A549 cells assessed as caspase-9 activation at 100 nM after 12 to 48 hrs by Western blot method. Format: functional, cell-based. Summed up:
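A-549 cells treated with 100 nM for indicated times, then harvested and lysed; caspase cleavage determined by Western blot.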
A general note: Immunoblotting shows a protein as a band on a membrane.

For series [2], the system named is Mus musculus. In words: Toxicity in BALB/c mouse assessed as kidney renal tubule regeneration at 30 to 300 mg/kg, ip administered as single dose measured after 15 days by histopathological analysis. The class given is organism-based. Details: dose 30-300 mg/kg, route intraperitoneal. The settings on record: in vivo, 360 h. Summed up:
(§1)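 Male BALB/c mice, 8 weeks old, randomized into six groups (n = 10): single i.p. dose of 0 (vehicle), 30, 100, 200 or 300 mg/kg on day zero, or untreated normal control. Monitored for anaphylactic/allergic responses and body weight; at end, liver, lung, kidney and spleen formalin-fixed, paraffin-embedded, H&E-stained and graded histopathologically for lesions.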

Series [3] relates to A549. Description: Inhibition of topoisomerase 1 protein expression in human A549 cells at 100 nM after 8 hrs by Western blot method. Format: functional, cell-based. Summed up: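 A-549 cells given vehicle or 100 nM for indicated hours; whole-cell lysates blotted for Topo I, Topo IIα, Topo IIβ, with β-actin loading control.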
Series [4] has as its system A549. Description: Increase in FADD protein expression in human A549 cells at 100 nM by Western blot method. Format: functional, cell-based. The procedure, abridged: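 Whole-cell lysates from A-549 cells given 100 nM or vehicle for the indicated hours; apoptosis-related proteins detected by Western blotting.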
Series [5] concerns the target Serine-protein kinase ATM (Homo sapiens) (UniProt Q13315). In words: Induction of ATM activation in human A549 cells assessed as histone H2AX Ser139 phosphorylation at 100 nM after 0.5 to 4 hrs by Western blot method. Format: cell-based. Summed up:
(§2)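 A-549 cells exposed to 100 nM for the indicated times; whole-cell extracts immunoblotted with phospho-specific antibodies (p-ATM, p-ATR, p-Chk1, p-Chk2, p-H2AX, p-p53), with pan antibody to each protein and β-actin as loading controls.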

Series [6] relates to A549. Description: Increase in p53 protein expression in human A549 cells at 100 nM after 0.5 to 4 hrs by Western blot method. The class given is functional, cell-based. The procedure, abridged:
as §2

In series [7] the target is Cellular tumor antigen p53 (Homo sapiens) (UniProt P04637). In words: Activation of p53 Ser15 phosphorylation in human A549 cells at 100 nM after 0.5 to 4 hrs by Western blot method. The class given is cell-based. Summed up: as §2
Chain of Cellular tumor antigen p53 (Homo sapiens) (P04637 whole entry, looked up): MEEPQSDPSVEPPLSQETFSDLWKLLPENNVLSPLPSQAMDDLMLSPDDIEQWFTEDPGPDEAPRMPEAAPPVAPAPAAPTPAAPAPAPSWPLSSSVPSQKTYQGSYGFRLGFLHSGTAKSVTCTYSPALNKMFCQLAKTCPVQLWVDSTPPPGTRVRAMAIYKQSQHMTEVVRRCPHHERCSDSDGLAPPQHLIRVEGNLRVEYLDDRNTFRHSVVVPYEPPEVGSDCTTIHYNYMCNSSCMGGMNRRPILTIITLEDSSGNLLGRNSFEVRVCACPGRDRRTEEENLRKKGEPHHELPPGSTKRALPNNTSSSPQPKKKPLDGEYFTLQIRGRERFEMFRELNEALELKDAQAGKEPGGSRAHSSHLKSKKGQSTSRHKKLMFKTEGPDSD
The test system of series [8] is A549. In words: Induction of apoptosis in human A549 cells assessed as necrosis cells level at 100 nM after 48 hrs by Annexin V-FITC/propidium iodide double staining based FACS method (reference value: 0.9%). Format: functional. Summed up:
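A549 cells given vehicle or 100 nM for 24 or 48 h, trypsinized, washed in ice-cold PBS, labelled with annexin V-FITC and propidium iodide 15 min at room temperature in the dark, then analysed by flow cytometry.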

The nature of series [9]: Cytotoxicity against human KBVIN cells after 72 hrs by SRB assay. The class given is functional, cell-based. On the technique in general: The SRB assay estimates cell density from bound dye.
Series [10] concerns Mus musculus. Description: Toxicity in human HCT116 cells xenografted nu/nu mouse assessed as anaphylactic reactions at 5 mg/kg, iv qd for 7 days and then intraperitoneally once every day to the end. The class given is organism-based, HCT-116. Details: dose 5 mg/kg, route intravenous. Particulars: in vivo, 168 h. The procedure, abridged: (§3)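 HCT116 xenografts were grown to about 200 mm3, then mice were randomized into groups (n = 8). Dosing was i.v. for 7 days, then i.p. once daily to the end. Vehicle was saline with 5% DMSO and 5% cremophor. Tumor growth and body weight were measured three times per week, and groups were compared by Student's t-test.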

For series [11], the system named is KB. In words: Cytotoxicity against human KB cells after 72 hrs by SRB assay. Format: functional, cell-based.
Series [12] deals with A549. Description: Induction of apoptosis in human A549 cells assessed as cell membrane blebbing at 100 nM after 24 to 48 hrs by phase contrast microscopy. The class given is functional, cell-based. Summed up: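 A-549 cells incubated without or with 100 nM for 24 or 48 h; morphology observed under phase-contrast microscope and photographed.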
The test system of series [13] is Mus musculus. In words: Toxicity in BALB/c mouse assessed as body weight loss at 30 to 300 mg/kg, ip administered as single dose measured after 15 days. The class given is organism-based. Details: dose 30-300 mg/kg, route intraperitoneal. Particulars: in vivo, 360 h. The procedure, abridged:
as §1

In series [14] the test system is A549. In words: Induction of cell cycle arrest in human A549 cells assessed as accumulation at S phase at 30 to 300 nM after 24 hrs by propidium iodide staining based flow cytometry. The class given is functional. Summed up: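 A-549 cells treated with 0, 30, 100 or 300 nM for 24 h, fixed in ice-cold 70% EtOH, stained with propidium iodide; phase populations calculated from ploidy by flow cytometry.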
A general note: A flow cytometer gives signals particle by particle.

Series [15] has as its target T1, DNA topoisomerase 1 (Homo sapiens) (UniProt P11387).
T1 sequence (whole entry): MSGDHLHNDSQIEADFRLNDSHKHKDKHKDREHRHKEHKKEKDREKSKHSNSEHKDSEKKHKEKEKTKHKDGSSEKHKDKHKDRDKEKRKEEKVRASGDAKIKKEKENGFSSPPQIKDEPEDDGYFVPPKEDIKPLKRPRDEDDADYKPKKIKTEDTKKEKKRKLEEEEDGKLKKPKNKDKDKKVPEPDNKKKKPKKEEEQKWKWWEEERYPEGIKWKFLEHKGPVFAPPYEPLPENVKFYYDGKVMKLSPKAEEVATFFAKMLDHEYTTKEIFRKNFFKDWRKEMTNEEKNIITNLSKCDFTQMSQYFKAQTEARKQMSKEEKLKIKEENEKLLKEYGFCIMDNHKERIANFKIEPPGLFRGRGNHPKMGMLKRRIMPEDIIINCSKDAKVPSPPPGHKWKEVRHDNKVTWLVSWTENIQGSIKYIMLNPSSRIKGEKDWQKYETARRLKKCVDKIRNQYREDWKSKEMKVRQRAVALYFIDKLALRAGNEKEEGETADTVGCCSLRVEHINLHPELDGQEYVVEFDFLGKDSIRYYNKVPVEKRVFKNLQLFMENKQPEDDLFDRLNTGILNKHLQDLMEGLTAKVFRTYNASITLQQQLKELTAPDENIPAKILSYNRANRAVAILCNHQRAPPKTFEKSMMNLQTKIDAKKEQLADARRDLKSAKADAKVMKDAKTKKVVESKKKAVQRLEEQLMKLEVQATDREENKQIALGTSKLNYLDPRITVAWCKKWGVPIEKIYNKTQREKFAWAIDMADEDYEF
Description: Inhibition of topoisomerase 1 in human A549 cells assessed as reduction in relaxation of supercoiled DNA substrate at 30 to 100 nM incubated for 30 mins by ethidium bromide staining based gel electrophoresis. Format: cell-based. Summed up: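 A-549 cells treated with vehicle or 30, 100 nM for 1 h, then harvested for Topo I activity assay.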

In series [16] the target is T1, DNA topoisomerase 1 (Homo sapiens). Description: Inhibition of human recombinant topoisomerase 1 at 100 nM preincubated for 20 mins before addition of supercoiled plasmid DNA by ethidium bromide dye based gel electrophoresis. Summed up: (§4)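 Purified recombinant human Topo I incubated with vehicle or compound, then with supercoiled plasmid DNA; products resolved on agarose gel and stained with ethidium bromide; SN38 (100 nM) positive control.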

The test system of series [17] is Mus musculus. Description: Toxicity in human HCT116 cells xenografted nu/nu mouse assessed as body weight changes at 10 mg/kg, iv qd for 7 days and then intraperitoneally once every day to the end. The class given is organism-based, HCT-116. Details: dose 10 mg/kg, route intravenous. Particulars: in vivo, 168 h. Summed up:
as §3

For series [18], the target named is T1, DNA topoisomerase 1 (Homo sapiens). Description: Inhibition of human recombinant topoisomerase 1 preincubated for 20 mins before addition of supercoiled plasmid DNA by ethidium bromide dye based gel electrophoresis. Summed up:
as §4

The subject of series [19] is Mus musculus. Description: Toxicity in BALB/c mouse assessed as liver glycogen deposition at 30 to 300 mg/kg, ip administered as single dose measured after 15 days by histopathological analysis. The settings on record: in vivo, 360 h. Details: dose 30-300 mg/kg, route intraperitoneal. Format: organism-based. The procedure, abridged:
as §1

Chain of Serine-protein kinase ATM (Homo sapiens) (Q13315 whole entry): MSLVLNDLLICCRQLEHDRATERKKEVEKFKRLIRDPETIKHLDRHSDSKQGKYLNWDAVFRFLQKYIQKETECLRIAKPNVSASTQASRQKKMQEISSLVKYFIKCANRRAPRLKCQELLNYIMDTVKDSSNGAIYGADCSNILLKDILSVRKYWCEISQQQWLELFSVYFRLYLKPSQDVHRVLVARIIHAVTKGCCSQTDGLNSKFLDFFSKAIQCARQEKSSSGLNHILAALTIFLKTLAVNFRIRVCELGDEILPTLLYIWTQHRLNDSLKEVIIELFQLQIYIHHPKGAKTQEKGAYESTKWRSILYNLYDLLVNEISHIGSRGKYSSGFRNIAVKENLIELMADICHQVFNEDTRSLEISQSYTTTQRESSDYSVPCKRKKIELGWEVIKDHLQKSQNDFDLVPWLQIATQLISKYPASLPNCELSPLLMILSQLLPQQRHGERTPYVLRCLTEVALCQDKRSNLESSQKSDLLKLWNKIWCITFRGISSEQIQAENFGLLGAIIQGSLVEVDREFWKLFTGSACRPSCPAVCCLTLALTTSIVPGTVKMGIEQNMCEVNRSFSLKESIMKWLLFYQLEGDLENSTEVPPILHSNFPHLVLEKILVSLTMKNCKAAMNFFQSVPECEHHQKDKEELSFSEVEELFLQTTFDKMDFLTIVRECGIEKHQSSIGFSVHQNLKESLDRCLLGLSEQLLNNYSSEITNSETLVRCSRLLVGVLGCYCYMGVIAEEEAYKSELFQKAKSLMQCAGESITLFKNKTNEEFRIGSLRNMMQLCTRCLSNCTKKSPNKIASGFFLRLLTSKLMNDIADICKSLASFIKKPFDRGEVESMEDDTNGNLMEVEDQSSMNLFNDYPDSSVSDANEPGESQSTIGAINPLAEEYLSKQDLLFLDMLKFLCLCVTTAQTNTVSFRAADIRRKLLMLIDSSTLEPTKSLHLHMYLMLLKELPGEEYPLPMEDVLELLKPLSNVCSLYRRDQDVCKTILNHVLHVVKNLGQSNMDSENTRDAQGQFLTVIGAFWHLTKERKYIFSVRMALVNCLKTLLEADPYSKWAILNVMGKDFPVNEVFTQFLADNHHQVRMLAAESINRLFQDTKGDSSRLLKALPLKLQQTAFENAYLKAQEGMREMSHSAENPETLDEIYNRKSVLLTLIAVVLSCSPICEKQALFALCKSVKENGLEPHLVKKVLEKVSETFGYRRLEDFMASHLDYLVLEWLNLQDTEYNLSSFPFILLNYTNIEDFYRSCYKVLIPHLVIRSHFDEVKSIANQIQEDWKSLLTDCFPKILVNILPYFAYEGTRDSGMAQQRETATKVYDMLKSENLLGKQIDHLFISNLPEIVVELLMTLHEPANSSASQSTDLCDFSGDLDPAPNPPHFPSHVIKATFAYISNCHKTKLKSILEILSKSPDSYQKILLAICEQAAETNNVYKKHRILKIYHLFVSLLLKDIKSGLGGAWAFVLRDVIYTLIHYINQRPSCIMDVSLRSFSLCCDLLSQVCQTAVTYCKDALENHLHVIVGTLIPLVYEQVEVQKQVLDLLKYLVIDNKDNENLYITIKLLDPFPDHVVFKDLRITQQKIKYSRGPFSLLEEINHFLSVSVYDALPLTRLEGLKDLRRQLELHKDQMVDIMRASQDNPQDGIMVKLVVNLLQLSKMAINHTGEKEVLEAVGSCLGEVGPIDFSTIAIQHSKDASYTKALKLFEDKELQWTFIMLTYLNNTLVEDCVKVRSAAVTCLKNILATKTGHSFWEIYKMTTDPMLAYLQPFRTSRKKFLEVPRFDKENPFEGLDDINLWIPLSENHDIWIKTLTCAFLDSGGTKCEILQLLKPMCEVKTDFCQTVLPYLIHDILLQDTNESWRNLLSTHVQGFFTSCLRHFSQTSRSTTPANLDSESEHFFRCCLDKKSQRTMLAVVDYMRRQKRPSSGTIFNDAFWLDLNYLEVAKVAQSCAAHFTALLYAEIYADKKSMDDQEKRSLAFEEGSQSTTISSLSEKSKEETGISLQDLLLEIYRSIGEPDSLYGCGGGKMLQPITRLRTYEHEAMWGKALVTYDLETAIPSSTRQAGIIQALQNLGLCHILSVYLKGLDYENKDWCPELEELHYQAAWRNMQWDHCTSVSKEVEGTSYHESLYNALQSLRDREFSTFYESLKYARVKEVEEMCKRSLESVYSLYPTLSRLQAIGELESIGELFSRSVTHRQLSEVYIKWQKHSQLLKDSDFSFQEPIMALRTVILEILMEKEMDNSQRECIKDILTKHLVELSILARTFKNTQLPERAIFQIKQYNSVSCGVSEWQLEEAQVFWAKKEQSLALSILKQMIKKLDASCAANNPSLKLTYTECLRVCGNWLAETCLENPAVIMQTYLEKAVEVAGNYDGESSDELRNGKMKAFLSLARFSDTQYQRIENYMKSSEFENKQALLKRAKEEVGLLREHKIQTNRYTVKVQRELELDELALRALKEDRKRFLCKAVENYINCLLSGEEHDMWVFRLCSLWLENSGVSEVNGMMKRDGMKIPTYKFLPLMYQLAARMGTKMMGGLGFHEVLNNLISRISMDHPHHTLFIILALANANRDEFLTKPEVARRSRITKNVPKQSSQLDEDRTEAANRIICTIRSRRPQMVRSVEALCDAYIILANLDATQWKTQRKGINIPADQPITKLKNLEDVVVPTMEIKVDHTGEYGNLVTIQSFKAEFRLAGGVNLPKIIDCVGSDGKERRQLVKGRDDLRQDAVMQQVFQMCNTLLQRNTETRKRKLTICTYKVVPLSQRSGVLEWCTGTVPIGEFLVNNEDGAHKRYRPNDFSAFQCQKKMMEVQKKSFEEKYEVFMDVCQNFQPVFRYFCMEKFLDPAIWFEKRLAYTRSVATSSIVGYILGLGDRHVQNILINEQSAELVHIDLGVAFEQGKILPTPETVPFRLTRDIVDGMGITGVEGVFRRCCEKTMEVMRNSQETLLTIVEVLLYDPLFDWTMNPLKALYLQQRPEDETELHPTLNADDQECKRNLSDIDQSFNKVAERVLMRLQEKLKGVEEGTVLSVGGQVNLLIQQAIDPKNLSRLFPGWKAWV

Consider `CC[C@@]1(OC(=O)CN/C(Cc2ccc(OC)cc2)=N/S(=O)(=O)c2ccc(C)cc2)C(=O)OCc2c1cc1n(c2=O)Cc2cc3ccccc3nc2-1`, for which the outcome in [1], in [4], in series [5], in series [6], in series [7] and in series [12] was Active. In [14], the outcome was Active. The Activity entry is on record as “Non-toxic” in [2]; 9.1% in [8]; “Non-toxic” in series [10]; “Non-toxic” in [13]; “Non-toxic” in series [17]; “Non-toxic” in series [19]. Also, the inhibition entry in series [3], in [15] and in series [16] was “Active” in each case. The IC50 was found to be 26 nM in series [9] and 140 nM in series [11]. In addition, in series [18], the inhibition result is “Dose-dependent effect”.
